Data on two substances can be found in paper PMC11785078 (bioRxiv, 2025).

For one data set, the system named is cell culture. The conditions noted are these: ref [14] Iwasaki et al., 2014; cited from earlier work.
Data set [1] concerns MCF-7 estrogen receptor positive breast cancer cells. Put plainly: MTT cytotoxicity assay, MCF-7. The class given is cell-based, human. Conditions: 72 h, 5% FBS. The method in brief: (§1)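 Cells plated at 5×10^3/well and attached overnight. Growth media were DMEM:F-12 (1:1) with 10% FBS for MDA-MB-231 and RPMI 1640 with 10% FBS for MCF-7. Test compound or DMSO vehicle applied for 72 h with 5% FBS. MTT added at 0.5 mg/mL final for 3 h at 37°C, 5% CO2, and formazan dissolved in DMSO. A570 read in three wells per condition and normalized to DMSO + 5% FBS. Mean ± SE of three experiments; one-way ANOVA with Bonferroni.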
On the technique in general: Formazan colour is commonly taken as a measure of viable cells.

In data set [2] the test system is MDA-MB-231 triple-negative breast cancer (TNBC) cells. In words: MTT cytotoxicity assay, MDA-MB-231. It is filed as cell-based, human. The conditions noted are these: 72 h, 5% FBS. The method in brief:
as §1

For another data set, the system named is mice. In words: Open field locomotor behavior. It is filed as in vivo, male C57Bl/6J mice. Conditions: ICV 20 μg, 10-minute open field, vs vehicle, unpaired t-test P>0.05. The method in brief:
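Male C57Bl/6J mice, 8–10 weeks old, fitted under isoflurane with a right lateral ventricle ICV cannula and allowed one week of recovery. After 1 h habituation in a dim room with 60 dB white noise, mice received 20 µg test compound in 0.5 µL 50% DMSO/50% aCSF over 2 min, or vehicle alone. Open field test began 5 min later; total distance travelled was scored blind. Cannula placement was checked at necropsy.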

For data set [3], the target named is T1, Sigma 2 receptor (Transmembrane Protein 97 (TMEM97)) (Rattus norvegicus, UniProt Q5U3Y7).
T1 sequence (Q5U3Y7 1-176): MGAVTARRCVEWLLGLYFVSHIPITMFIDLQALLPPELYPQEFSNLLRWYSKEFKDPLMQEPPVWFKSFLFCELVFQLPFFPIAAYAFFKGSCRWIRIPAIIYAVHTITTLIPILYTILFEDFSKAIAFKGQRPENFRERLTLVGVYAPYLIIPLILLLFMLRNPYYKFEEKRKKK
Put plainly: PDSP radioligand competition-binding assay, sigma 2. Conditions: 10 μM (primary criterion). On the technique in general: In a radioligand displacement assay an active substance lowers the binding of a labelled ligand.

[4] abbreviates: printed "15 M", mean of three experiments.

Turning to maedamide, in the data set with cell culture, the “antitumor cytotoxicity” value is reported as “only linear depsipeptide that exhibits antitumor cytotoxicity in cell culture”.
Regarding veraguamide C, the “effect on viability / toxicity in MCF-7 (ER positive) cells” value in data set [1] (listed as veraguamide C) was “mild toxicity”. Further, the “cytotoxicity, MCF7 cells” value in data set [1] (setting [4]) was 65%. The “effect on viability / toxicity in TNBC cells (words)” value in data set [2] is given as “selectively reduce viability”; in data set [2] (listed as veraguamide C), “similar, albeit minor, levels of toxicity”. In addition, the “cytotoxicity, TNBC cells (MDA-MB-231)” value in data set [2] (setting [4]) was determined as 53%. The “effect on locomotor behavior” value in the data set on mice is reported as “no effect of veraguamide C on total distance traveled compared to vehicle”. The “Primary: Percent Inhibition of Binding” value in data set [3] amounted to 65%.
